Experiments:
Assay type in all cases: functional
[1] = test system: OVCAR-4; assay: Antiproliferative activity against human OVCAR-4 cells assessed as cell growth inhibition at 10 uM incubated for 48 hrs by sulforhodamine B assay relative to control
Procedure, shortened: (§1)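 NCI-60 single-dose screen at 10^-5 M. Cells grown in RPMI 1640 with 5% FBS and 2 mM L-glutamine, plated at 5,000–40,000 cells/well, and preincubated 24 h. Drug (DMSO stock) added and incubated 48 h at 37 °C, 5% CO2. Adherent cells fixed with cold TCA, stained with 0.4% SRB in 1% acetic acid, dye solubilized in 10 mM trizma base, A515 read. Percent growth taken against time-zero and untreated control.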

[2] = test system: OVCAR-5; assay: Antiproliferative activity against human OVCAR-5 cells assessed as cell growth inhibition at 10 uM incubated for 48 hrs by sulforhodamine B assay relative to control; procedure, shortened: as §1
[3] = test system: RXF 393; assay: Antiproliferative activity against human RXF 393 cells assessed as cell growth inhibition at 10 uM incubated for 48 hrs by sulforhodamine B assay relative to control; procedure, shortened: as §1
[4] = test system: SF-539; assay: Antiproliferative activity against human SF-539 cells assessed as cell growth inhibition at 10 uM incubated for 48 hrs by sulforhodamine B assay relative to control; procedure, shortened: as §1
[5] = test system: EKVX; assay: Antiproliferative activity against human EKVX cells assessed as cell growth inhibition at 10 uM incubated for 48 hrs by sulforhodamine B assay relative to control
Procedure, shortened: (§2)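 NCI-60 one-dose prescreen at 10^-5 M. Cells grown in RPMI 1640 with 5% FBS and 2 mM glutamine, preincubated 24 h, then exposed 48 h at 37 °C. Adherent lines TCA-fixed, SRB-stained, A515 read. Growth percent relative to time-zero and control; negative values mean cell kill.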

[6] = test system: MOLT-4; assay: Antiproliferative activity against human MOLT-4 cells assessed as cell growth inhibition at 10 uM incubated for 48 hrs by sulforhodamine B assay relative to control; procedure, shortened: as §1
[7] = test system: RPMI-8226; assay: Antiproliferative activity against human RPMI-8226 cells assessed as cell growth inhibition at 10 uM incubated for 48 hrs by sulforhodamine B assay relative to control; procedure, shortened: as §1
[8] = test system: NCI-H226; assay: Antiproliferative activity against human NCI-H226 cells assessed as cell growth inhibition at 10 uM incubated for 48 hrs by sulforhodamine B assay relative to control; procedure, shortened: as §1
[9] = test system: SK-MEL-5; assay: Antiproliferative activity against human SK-MEL-5 cells assessed as cell growth inhibition at 10 uM incubated for 48 hrs by sulforhodamine B assay relative to control; procedure, shortened: as §1
[10] = test system: PC-3; assay: Antiproliferative activity against human PC-3 cells assessed as cell growth inhibition at 10 uM incubated for 48 hrs by sulforhodamine B assay relative to control; procedure, shortened: as §1
[11] = test system: ACHN; assay: Antiproliferative activity against human ACHN cells assessed as cell growth inhibition at 10 uM incubated for 48 hrs by sulforhodamine B assay relative to control
Procedure, shortened: (§3)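 Single-dose NCI-60 prescreen at 10^-5 M. Cells in RPMI 1640 with 5% FBS and 2 mM L-glutamine, seeded 5,000–40,000 cells/well with 24 h preincubation, then drug exposure for 48 h at 37 °C under 5% CO2. Growth read by SRB staining of TCA-fixed cells at 515 nm against time-zero and untreated controls. Negative growth values denote cell kill.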

[12] = test system: NCI-H23; assay: Antiproliferative activity against human NCI-H23 cells assessed as cell growth inhibition at 10 uM incubated for 48 hrs by sulforhodamine B assay relative to control; procedure, shortened: as §1
[13] = test system: NCI-H522; assay: Antiproliferative activity against human NCI-H522 cells assessed as cell growth inhibition at 10 uM incubated for 48 hrs by sulforhodamine B assay relative to control; procedure, shortened: as §1
[14] = test system: U-251; assay: Antiproliferative activity against human U-251 cells assessed as cell growth inhibition at 10 uM incubated for 48 hrs by sulforhodamine B assay relative to control; procedure, shortened: as §1
[15] = test system: NCI/ADR-RES; assay: Antiproliferative activity against human NCI/ADR-RES cells assessed as cell growth inhibition at 10 uM incubated for 48 hrs by sulforhodamine B assay relative to control; procedure, shortened: as §1
[16] = test system: A498; assay: Antiproliferative activity against human A498 cells assessed as cell growth inhibition at 10 uM incubated for 48 hrs by sulforhodamine B assay relative to control; procedure, shortened: as §3
[17] = test system: MDA-MB-468; assay: Antiproliferative activity against human MDA-MB-468 cells assessed as cell growth inhibition at 10 uM incubated for 48 hrs by sulforhodamine B assay relative to control; procedure, shortened: as §1
[18] = test system: LOX IMVI; assay: Antiproliferative activity against human LOX IMVI cells assessed as cell growth inhibition at 10 uM incubated for 48 hrs by sulforhodamine B assay relative to control; procedure, shortened: as §1
[19] = test system: A549; assay: Antiproliferative activity against human A549 cells assessed as cell growth inhibition at 10 uM incubated for 48 hrs by sulforhodamine B assay relative to control; procedure, shortened: as §3
[20] = test system: NCI-H460; assay: Antiproliferative activity against human NCI-H460 cells assessed as cell growth inhibition at 10 uM incubated for 48 hrs by sulforhodamine B assay relative to control; procedure, shortened: as §1
[21] = test system: IGROV-1; assay: Antiproliferative activity against human IGROV-1 cells assessed as cell growth inhibition at 10 uM incubated for 48 hrs by sulforhodamine B assay relative to control; procedure, shortened: as §1
[22] = test system: CCRF-CEM; assay: Antiproliferative activity against human CCRF-CEM cells assessed as cell growth inhibition at 10 uM incubated for 48 hrs by sulforhodamine B assay relative to control; procedure, shortened: as §3
[23] = test system: 786-0; assay: Antiproliferative activity against human 786-0 cells assessed as cell growth inhibition at 10 uM incubated for 48 hrs by sulforhodamine B assay relative to control; procedure, shortened: as §3
[24] = test system: Hs-578T; assay: Antiproliferative activity against human Hs-578T cells assessed as cell growth inhibition at 10 uM incubated for 48 hrs by sulforhodamine B assay relative to control; procedure, shortened: as §1
[25] = test system: T47D; assay: Antiproliferative activity against human T47D cells assessed as cell growth inhibition at 10 uM incubated for 48 hrs by sulforhodamine B assay relative to control; procedure, shortened: as §1
[26] = test system: HOP-92; assay: Antiproliferative activity against human HOP-92 cells assessed as cell growth inhibition at 10 uM incubated for 48 hrs by sulforhodamine B assay relative to control; procedure, shortened: as §2
[27] = test system: MCF7; assay: Antiproliferative activity against human MCF7 cells assessed as cell growth inhibition at 10 uM incubated for 48 hrs by sulforhodamine B assay relative to control; procedure, shortened: as §1
[28] = test system: HCT-15; assay: Antiproliferative activity against human HCT-15 cells assessed as cell growth inhibition at 10 uM incubated for 48 hrs by sulforhodamine B assay relative to control; procedure, shortened: as §2
[29] = test system: SF-268; assay: Antiproliferative activity against human SF-268 cells assessed as cell growth inhibition at 10 uM incubated for 48 hrs by sulforhodamine B assay relative to control; procedure, shortened: as §1
[30] = test system: NCI-H322M; assay: Antiproliferative activity against human NCI-H322M cells assessed as cell growth inhibition at 10 uM incubated for 48 hrs by sulforhodamine B assay relative to control; procedure, shortened: as §1
[31] = test system: M14; assay: Antiproliferative activity against human M14 cells assessed as cell growth inhibition at 10 uM incubated for 48 hrs by sulforhodamine B assay relative to control; procedure, shortened: as §1

SMILES	inhibition at 10 µM [2] [%]	inhibition at 10 µM [4] [%]	inhibition at 10 µM [5] [%]	inhibition at 10 µM [6] [%]	inhibition at 10 µM [7] [%]	inhibition at 10 µM [9] [%]	inhibition at 10 µM [10] [%]	inhibition at 10 µM [11] [%]	inhibition at 10 µM [12] [%]	inhibition at 10 µM [13] [%]	inhibition at 10 µM [14] [%]	inhibition at 10 µM [15] [%]	inhibition at 10 µM [18] [%]	inhibition at 10 µM [19] [%]	inhibition at 10 µM [21] [%]	inhibition at 10 µM [22] [%]	inhibition at 10 µM [23] [%]	inhibition at 10 µM [24] [%]	inhibition at 10 µM [25] [%]	inhibition at 10 µM [27] [%]	further results
Cc1cccc(-c2cn3ccnc3c(-c3ccc4ncn(Cc5ccccc5)c4c3)n2)c1	6.64	7.28	22.3	36.9	37.5	10.1	24.8	12.4	9.09	28.4	19.4	12.1	14.8	14.9	9.51	21.1	21.4	8.47	86	22.2	inhibition at 10 µM [1]: 19.3%; inhibition at 10 µM [3]: 2.01%; inhibition at 10 µM [8]: 1.18%; inhibition at 10 µM [16]: 22.1%; inhibition at 10 µM [17]: 16.6%; inhibition at 10 µM [20]: 10.1%; inhibition at 10 µM [26]: 28.7%; inhibition at 10 µM [28]: 35.2%; inhibition at 10 µM [29]: 7.22%
Brc1cn2ccnc2c(-c2ccc3ncn(C4CCCCC4)c3c2)n1	6.64	10	12	26.3	14.9	13.4	17.2	11.5	10.2	16.2	1.5	8.82	15.2	9.36	6.6	7.68	10	16.1	49.7	47.6	inhibition at 10 µM [1]: 9.15%; inhibition at 10 µM [30]: 18.1%; inhibition at 10 µM [3]: 5.58%; inhibition at 10 µM [8]: 22.5%; inhibition at 10 µM [17]: 44.4%; inhibition at 10 µM [26]: 30.7%; inhibition at 10 µM [28]: 13.1%; inhibition at 10 µM [29]: 17.1%
c1cn2cc(-c3ccc4c(c3)ncn4C3CCCCC3)nc(-c3ccc4ncn(C5CCCCC5)c4c3)c2n1	1.44	35.7	60.2	56.9	70.8	36.8	45	5.48	20.5	28.5	38.7	27	25.9	25.3	8.51	46.1	25.8	23.6	44.7	19.1	inhibition at 10 µM [3]: 37.4%; inhibition at 10 µM [8]: 18.8%; inhibition at 10 µM [31]: 6.98%; inhibition at 10 µM [16]: 16.3%; inhibition at 10 µM [17]: 14.9%; inhibition at 10 µM [20]: 11.9%; inhibition at 10 µM [28]: 35.6%; inhibition at 10 µM [29]: 18.4%
c1ccc(Cn2cnc3ccc(-c4nc(-c5cccc6ccccc56)cn5ccnc45)cc32)cc1	1.83	4.22	24.6	22.3	26.9	9.69	31.4	12.3	10.4	29.3	5.53	5.83	16.5	7.31	11.3	6.22	12.4	5.98	73.8	29.2	inhibition at 10 µM [1]: 7.88%; inhibition at 10 µM [30]: 1.34%; inhibition at 10 µM [31]: 4.41%; inhibition at 10 µM [16]: 6.74%; inhibition at 10 µM [20]: 3.8%; inhibition at 10 µM [26]: 42.5%; inhibition at 10 µM [28]: 8.2%; inhibition at 10 µM [29]: 10.3%
